In ChEMBL document CHEMBL1817571, “Design and synthesis of new prostaglandin D₂ receptor antagonists” (Bioorg Med Chem, 2011):

Tests used:
[1] = target: T1, Prostaglandin D2 receptor (Mus musculus, UniProt P70263); test: Displacement of [3H]PGD2 from mouse prostanoid DP receptor expressed in CHO cells after 20 mins by liquid scintillation counting
T1 sequence (P70263 whole entry): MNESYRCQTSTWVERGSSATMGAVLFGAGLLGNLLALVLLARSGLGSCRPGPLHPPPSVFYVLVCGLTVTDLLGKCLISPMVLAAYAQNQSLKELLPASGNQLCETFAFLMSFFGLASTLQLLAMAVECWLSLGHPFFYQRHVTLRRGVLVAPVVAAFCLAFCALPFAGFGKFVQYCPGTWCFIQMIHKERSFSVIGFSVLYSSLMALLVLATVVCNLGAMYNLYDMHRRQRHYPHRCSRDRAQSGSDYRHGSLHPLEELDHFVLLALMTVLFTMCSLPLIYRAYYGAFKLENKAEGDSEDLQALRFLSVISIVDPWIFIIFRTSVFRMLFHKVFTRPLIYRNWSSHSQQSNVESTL

[2] = target: T1, Prostaglandin D2 receptor; test: Antagonist activity at mouse prostanoid DP receptor expressed in CHO cells assessed as inhibition of PGD2-induced intracellular cAMP production; assay type: functional, cell-based
In short: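 CHO-mDP cells were seeded at 1×10^5 cells/well and grown 2 days. They were preincubated about 10 min at 37 °C in MEM with 2 µM diclofenac, then about 10 min in MEM with 0.1% BSA, 1 mM IBMX and 2 µM diclofenac. Test compounds at various concentrations plus 10 nM PGD2 were then added for 10 min at 37 °C. Reactions were stopped with 10% TCA, extracted with tri-n-octylamine/chloroform, and cAMP was measured by EIA.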

[3] = target: Prostacyclin receptor (Homo sapiens, UniProt P43119); test: Displacement of [3H]Iloprost from human prostanoid IP receptor expressed in CHO cells after 30 mins by liquid scintillation counting
[4] = target: T2, Prostaglandin E2 receptor EP1 subtype (Mus musculus, UniProt P35375); test: Displacement of [3H]PGE2 from mouse prostaglandin EP1 receptor expressed in CHO cells after 20 mins by liquid scintillation counting
T2 sequence (P35375 whole entry): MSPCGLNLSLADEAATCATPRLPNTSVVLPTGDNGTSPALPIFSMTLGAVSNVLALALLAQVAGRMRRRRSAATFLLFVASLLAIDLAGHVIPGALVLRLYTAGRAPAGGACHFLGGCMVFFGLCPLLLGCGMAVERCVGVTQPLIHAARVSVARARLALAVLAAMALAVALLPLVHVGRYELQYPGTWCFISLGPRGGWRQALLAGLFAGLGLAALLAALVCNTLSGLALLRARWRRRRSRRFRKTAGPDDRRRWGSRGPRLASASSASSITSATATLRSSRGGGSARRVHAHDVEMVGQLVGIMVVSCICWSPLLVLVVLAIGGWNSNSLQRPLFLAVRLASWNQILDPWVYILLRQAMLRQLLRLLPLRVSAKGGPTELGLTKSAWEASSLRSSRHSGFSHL

[5] = target: Prostaglandin E2 receptor EP4 subtype (Mus musculus, UniProt P32240); test: Displacement of [3H]PGE2 from mouse prostaglandin EP4 receptor expressed in CHO cells after 60 mins by liquid scintillation counting; assay type: cell-based
In short: (§1)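 Membranes came from CHO cells stably expressing mEP1, EP2, EP3 or EP4. They were incubated with 2.5 nM [3H]PGE2 and graded test concentrations in 10 mM KH2PO4–KOH (1 mM EDTA, 10 mM MgCl2, 100 mM NaCl, pH 6.0) at room temperature, 20 min for EP1 and 60 min for EP2–4. Reactions were filtered on GF/B, washed with ice-cold buffer, and counted by scintillation. IC50 came by regression, with Ki via Cheng–Prusoff.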

[6] = target: Prostaglandin F2-alpha receptor (Mus musculus, UniProt P43117); test: Displacement of [3H]PGF2alpha from mouse prostanoid FP receptor expressed in CHO cells after 60 mins by liquid scintillation counting; assay type: cell-based
In short: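 CHO-mFP membranes were incubated with 2.5 nM [3H]PGF2α and varied test concentrations in 10 mM KH2PO4–KOH, 1 mM EDTA, 10 mM MgCl2, 100 mM NaCl, pH 6.0, for 60 min at room temperature. Samples were then filtered on GF/B, washed with ice-cold phosphate/NaCl buffer, and counted by scintillation. IC50 came from the regression curve, and Ki = IC50/(1+[L]/Kd).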

[7] = target: T3, Thromboxane A2 receptor (Homo sapiens, UniProt P21731); test: Displacement of [3H]-SQ29548 from human prostanoid TP receptor expressed in CHO cells after 30 mins by liquid scintillation counting
T3 sequence (P21731 whole entry): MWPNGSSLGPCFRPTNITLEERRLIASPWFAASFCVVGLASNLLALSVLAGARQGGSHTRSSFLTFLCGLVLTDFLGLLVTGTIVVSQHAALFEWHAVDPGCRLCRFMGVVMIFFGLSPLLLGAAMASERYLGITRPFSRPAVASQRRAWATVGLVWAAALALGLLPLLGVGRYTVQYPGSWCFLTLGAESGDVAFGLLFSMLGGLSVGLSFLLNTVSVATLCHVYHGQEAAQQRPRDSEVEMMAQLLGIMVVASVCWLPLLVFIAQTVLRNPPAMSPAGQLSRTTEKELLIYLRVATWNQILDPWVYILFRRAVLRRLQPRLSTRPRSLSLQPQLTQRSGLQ

[8] = target: T4, Prostaglandin E2 receptor EP3 subtype (Mus musculus, UniProt P30557); test: Displacement of [3H]PGE2 from mouse prostaglandin EP3alpha receptor expressed in CHO cells after 60 mins by liquid scintillation counting; assay type: cell-based
T4 sequence (P30557 whole entry): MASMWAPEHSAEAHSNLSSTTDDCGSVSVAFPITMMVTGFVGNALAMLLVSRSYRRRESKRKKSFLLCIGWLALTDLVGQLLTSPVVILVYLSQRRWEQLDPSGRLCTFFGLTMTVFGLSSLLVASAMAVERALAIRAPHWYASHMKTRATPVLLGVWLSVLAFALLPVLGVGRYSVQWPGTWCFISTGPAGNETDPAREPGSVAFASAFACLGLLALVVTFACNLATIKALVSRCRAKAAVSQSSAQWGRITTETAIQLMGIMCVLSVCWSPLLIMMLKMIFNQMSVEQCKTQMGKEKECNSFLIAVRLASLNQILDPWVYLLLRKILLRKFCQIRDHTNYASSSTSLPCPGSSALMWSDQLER
In short: as §1

[9] = target: Prostaglandin E2 receptor EP2 subtype (Mus musculus, UniProt Q62053); test: Displacement of [3H]PGE2 from mouse prostaglandin EP2 receptor expressed in CHO cells after 60 mins by liquid scintillation counting; assay type: cell-based
In short: as §1

[10] = target: T2, Prostaglandin E2 receptor EP1 subtype; test: Displacement of [3H]PGE2 from mouse prostaglandin EP1 receptor expressed in CHO cells after 60 mins by liquid scintillation counting; assay type: cell-based
[11] = Cmax in rat at 10 mg/kg, po; assay type: ADME, organism-based; parameters: dose 10 mg/kg, route oral; details: in vivo
In short: (§2)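 Fasted male rats (n = 3) received 1 mg/kg iv or 10 mg/kg po. Jugular vein blood was drawn with a heparinized syringe at pre-dose and 2 (iv only), 5, 15 and 30 min, and 1, 2, 4, 6 and 8 h. Plasma was obtained by centrifugation at 4 °C and stored at −80 °C. AUC, Cmax, T1/2, Vss and CL came from the plasma concentration–time course. BA was derived from dose-normalized AUCpo/AUCiv.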

[12] = Half life in rat at 10 mg/kg, po; assay type: ADME, organism-based; parameters: dose 10 mg/kg, route oral; details: in vivo
In short: as §2

[13] = Volume of distribution at steady state in rat at 1 mg/kg, iv; assay type: ADME, organism-based; parameters: dose 1 mg/kg, route intravenous; details: in vivo, read-out: Vdss
In short: as §2

[14] = Total clearance in rat at 1 mg/kg, iv; assay type: ADME, organism-based; parameters: dose 1 mg/kg, route intravenous; details: in vivo
In short: as §2

[15] = Half life in rat at 1 mg/kg, iv; assay type: ADME, organism-based; parameters: dose 1 mg/kg, route intravenous; details: in vivo
In short: as §2

[16] = AUC (infinity) in rat at 10 mg/kg, po; assay type: ADME, organism-based; parameters: time infinity, dose 10 mg/kg, route oral; details: plasma
In short: as §2

[17] = AUC (infinity) in rat at 1 mg/kg, iv; assay type: ADME, organism-based; parameters: time infinity, dose 1 mg/kg, route intravenous; details: plasma
In short: as §2

[18] = Oral bioavailability in rat at 10 mg/kg; assay type: ADME, organism-based; details: in vivo
In short: as §2

Sequence of Prostacyclin receptor (P43119 whole entry): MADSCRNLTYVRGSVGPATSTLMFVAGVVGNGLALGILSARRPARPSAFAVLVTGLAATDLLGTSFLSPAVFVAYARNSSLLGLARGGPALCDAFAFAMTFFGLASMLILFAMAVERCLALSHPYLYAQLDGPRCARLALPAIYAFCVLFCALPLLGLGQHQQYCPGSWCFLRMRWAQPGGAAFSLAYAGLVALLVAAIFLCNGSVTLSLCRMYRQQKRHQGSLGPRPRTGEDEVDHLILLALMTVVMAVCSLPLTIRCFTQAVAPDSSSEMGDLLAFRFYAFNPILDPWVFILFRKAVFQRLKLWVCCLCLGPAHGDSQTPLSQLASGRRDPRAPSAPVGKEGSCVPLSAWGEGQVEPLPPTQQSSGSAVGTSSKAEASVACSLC
Sequence of Prostaglandin E2 receptor EP4 subtype (P32240 whole entry): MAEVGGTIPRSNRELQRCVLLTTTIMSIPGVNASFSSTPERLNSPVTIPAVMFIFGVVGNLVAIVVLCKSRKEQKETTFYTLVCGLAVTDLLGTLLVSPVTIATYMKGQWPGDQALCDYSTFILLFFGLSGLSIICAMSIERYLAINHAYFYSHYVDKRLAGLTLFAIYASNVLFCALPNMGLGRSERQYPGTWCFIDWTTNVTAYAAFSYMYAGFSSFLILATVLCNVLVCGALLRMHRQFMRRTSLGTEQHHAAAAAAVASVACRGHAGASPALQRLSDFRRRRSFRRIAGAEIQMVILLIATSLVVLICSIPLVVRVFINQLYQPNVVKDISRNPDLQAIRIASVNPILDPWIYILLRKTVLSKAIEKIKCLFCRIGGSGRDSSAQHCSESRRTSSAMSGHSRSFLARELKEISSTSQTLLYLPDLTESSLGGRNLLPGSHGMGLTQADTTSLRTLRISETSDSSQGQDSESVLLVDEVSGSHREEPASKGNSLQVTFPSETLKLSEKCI
Sequence of Prostaglandin F2-alpha receptor (P43117 whole entry): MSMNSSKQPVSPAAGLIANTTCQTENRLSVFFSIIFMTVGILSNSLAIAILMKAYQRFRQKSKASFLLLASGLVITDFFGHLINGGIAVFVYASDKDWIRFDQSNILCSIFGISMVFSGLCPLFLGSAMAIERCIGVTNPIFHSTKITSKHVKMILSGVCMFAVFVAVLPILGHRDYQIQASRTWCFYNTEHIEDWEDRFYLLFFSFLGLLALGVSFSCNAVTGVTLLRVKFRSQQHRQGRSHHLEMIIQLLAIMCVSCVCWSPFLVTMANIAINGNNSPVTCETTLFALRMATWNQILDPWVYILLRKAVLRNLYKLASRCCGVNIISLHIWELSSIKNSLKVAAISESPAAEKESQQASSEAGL
Sequence of Prostaglandin E2 receptor EP2 subtype (Q62053 whole entry): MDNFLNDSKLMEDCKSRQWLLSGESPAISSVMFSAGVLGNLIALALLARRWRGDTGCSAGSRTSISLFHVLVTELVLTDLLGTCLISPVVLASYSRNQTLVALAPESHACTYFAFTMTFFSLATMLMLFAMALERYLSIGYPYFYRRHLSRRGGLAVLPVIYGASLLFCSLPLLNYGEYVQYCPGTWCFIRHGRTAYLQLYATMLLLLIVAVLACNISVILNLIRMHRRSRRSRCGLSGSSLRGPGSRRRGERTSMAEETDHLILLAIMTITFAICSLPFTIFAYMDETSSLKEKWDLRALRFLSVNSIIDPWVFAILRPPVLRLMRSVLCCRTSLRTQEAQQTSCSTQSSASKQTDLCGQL

| SMILES | Ki [1] | IC50 [2] | other results |
| --- | --- | --- | --- |
| Cc1cc(OC[C@@H]2CN(C)c3ccccc3O2)ccc1C(=O)Nc1cc(CC(=O)O)ccc1F | 19 nM | 1.8 nM | – |
| Cc1cc(OC[C@@H]2CN(C)c3ccccc3O2)ccc1C(=O)Nc1cc(F)cc(CC(=O)O)c1 | 7.4 nM | 5.6 nM | – |
| Cc1cc(OC[C@@H]2CN(C)c3ccccc3O2)ccc1C(=O)Nc1ccc(F)c(CC(=O)O)c1 | 15 nM | 1.2 nM | – |
| COc1ccc(NC(=O)c2ccc(OC[C@@H]3CN(C)c4ccccc4O3)cc2C)cc1CC(=O)O | 24 nM | 20 nM | – |
| Cc1ccc(CC(=O)O)cc1NC(=O)c1ccc(OC[C@@H]2CN(C)c3ccccc3O2)cc1Cl | 26 nM | 6 nM | – |
| Cc1cc(CC(=O)O)cc(NC(=O)c2ccc(OC[C@@H]3CN(C)c4ccccc4O3)cc2Cl)c1 | 12 nM | 5.4 nM | – |
| Cc1ccc(NC(=O)c2ccc(OC[C@@H]3CN(C)c4ccccc4O3)cc2Cl)cc1CC(=O)O | 17 nM | 3.9 nM | – |
| CN1C[C@@H](COc2ccc(C(=O)Nc3cc(CC(=O)O)ccc3Cl)c(Cl)c2)Oc2ccccc21 | 13 nM | 4.3 nM | Ki [3]: 1600 nM; Ki [4]: 6600 nM; Ki [5]: > 10000 nM; Ki [6]: > 10000 nM; Ki [7]: > 10000 nM; Ki [8]: > 10000 nM; Ki [9]: 44 nM |
| CN1C[C@@H](COc2ccc(C(=O)Nc3cc(CC(=O)O)ccc3F)c(Cl)c2)Oc2ccccc21 | 17 nM | 7.4 nM | Ki [3]: > 10000 nM; Ki [5]: > 10000 nM; Ki [6]: > 10000 nM; Ki [10]: > 10000 nM; Ki [7]: > 10000 nM; Ki [8]: > 10000 nM; Ki [9]: 22 nM |
| CN1C[C@@H](COc2ccc(C(=O)Nc3ccc(F)c(CC(=O)O)c3)c(Cl)c2)Oc2ccccc21 | 25 nM | 50 nM | – |
| COc1ccc(NC(=O)c2ccc(OC[C@@H]3CN(C)c4ccccc4O3)cc2Cl)cc1CC(=O)O | 36 nM | 41 nM | – |
| Cc1cc2c(CC(=O)O)cccc2n1C(=O)c1ccc(OC[C@@H]2CN(C)c3ccccc3O2)cc1 | – | – | Cmax [11]: 3500 ng/mL; half-life [12]: 5.4 h; Vd [13]: 1.8 L/kg; clearance [14]: 2.4 mL/min/kg; half-life [15]: 9.8 h; AUC(0-inf) [16]: 24300 ng·h/mL; AUC(0-inf) [17]: 7200 ng·h/mL; bioavailability [18]: 34% |
